# From ChEMBL document CHEMBL1131373, “Novel nonpeptide CCK-B antagonists: design and development of quinazolinone derivatives as potent, selective, and orally active CCK-B antagonists” (J Med Chem, 1998)
# Key:
# [1] = biological target: T1, Cholecystokinin receptor type A (Rattus norvegicus, UniProt P30551); test: Binding affinity towards Cholecystokinin type A receptor (CCK-A) receptor from rat pancreas using [125I]bolton Hunter CCK-8 as radioligand
# T1 sequence (P30551 whole entry): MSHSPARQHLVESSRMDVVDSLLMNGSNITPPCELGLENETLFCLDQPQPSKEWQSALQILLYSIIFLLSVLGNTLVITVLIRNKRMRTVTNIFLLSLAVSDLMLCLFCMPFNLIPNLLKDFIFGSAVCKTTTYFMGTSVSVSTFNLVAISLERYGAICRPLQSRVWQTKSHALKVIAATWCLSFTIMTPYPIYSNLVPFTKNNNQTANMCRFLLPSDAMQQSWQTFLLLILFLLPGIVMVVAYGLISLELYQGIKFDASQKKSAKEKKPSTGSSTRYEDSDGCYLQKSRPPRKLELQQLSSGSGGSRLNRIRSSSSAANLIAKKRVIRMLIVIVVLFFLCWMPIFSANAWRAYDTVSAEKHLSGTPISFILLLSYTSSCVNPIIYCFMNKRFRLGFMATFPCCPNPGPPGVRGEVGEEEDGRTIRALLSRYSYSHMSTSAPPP
# In short: (§1)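 IC50 = concentration giving half-maximal inhibition of specific [125I]Bolton Hunter CCK-8 binding, with CCK-B sites from mouse cerebral cortex and CCK-A sites from rat pancreas. Weaker compounds given as % inhibition at 10 μM. Values are geometric means of at least three separate experiments; statistical errors 15% of the mean.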
# [2] = biological target: T2, Gastrin/cholecystokinin type B receptor (Mus musculus, UniProt P56481); test: Binding affinity towards Cholecystokinin type B receptor (CCK-B) receptor in mouse cerebral cortex using [125I]bolton Hunter CCK-8 as radioligand; type: tissue-based
# T2 sequence (P56481 whole entry): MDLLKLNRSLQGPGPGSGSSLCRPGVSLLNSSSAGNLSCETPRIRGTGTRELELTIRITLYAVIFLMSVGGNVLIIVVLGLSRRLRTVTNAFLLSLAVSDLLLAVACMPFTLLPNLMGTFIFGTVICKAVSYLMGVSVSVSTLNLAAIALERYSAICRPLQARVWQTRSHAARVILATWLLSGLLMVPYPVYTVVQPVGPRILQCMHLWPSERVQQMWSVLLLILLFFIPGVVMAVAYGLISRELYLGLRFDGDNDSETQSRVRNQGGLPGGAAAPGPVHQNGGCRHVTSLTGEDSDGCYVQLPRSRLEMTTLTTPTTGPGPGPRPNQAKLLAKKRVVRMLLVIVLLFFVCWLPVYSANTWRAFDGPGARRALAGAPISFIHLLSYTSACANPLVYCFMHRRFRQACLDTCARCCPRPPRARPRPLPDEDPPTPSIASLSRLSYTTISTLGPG
# [3] = The compound was tested for percent absolute oral bioavailability (%F) in rats and value in parenthesis indicate percent relative standard deviation (% RSD).; type: ADME, organism-based; conditions: rat, in vivo, read-out: F (%RSD)
# In short: (§2)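 Fasted male Wistar rats, three per group, given a single oral nominal dose of 10 mg/kg or a single iv nominal dose of 5 mg/kg. Vehicle was either 25:40:35 ethanol/PEG400/5% dextrose water or 10:40:50 dimethylacetamide/PEG400/5% dextrose water. Heparinized plasma taken from a jugular vein cannula at serial times out to 24 h and assayed by validated HPLC-fluorescence. Noncompartmental analysis; %F = dose-normalized po AUC/iv AUC.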
# [4] = The compound tested for maximum observed plasma concentration in rats and is expressed in microgram/mL.; type: ADME, organism-based; conditions: rat; in short: as §2
# [5] = The compound was tested for the time to reach maximum observed plasma concentration in rats and is expressed in mins.; type: ADME, organism-based; conditions: rat; in short: as §2
# [6] = The compound was tested for systemic plasma clearance(CL) in rats and is expressed in mL/min/kg.; type: ADME, organism-based; conditions: rat; in short: as §2
# [7] = biological target: T3, Cholecystokinin receptor type A (Rattus norvegicus) (UniProt P30551); test: Binding affinity towards Cholecystokinin type A receptor (CCK-A) receptor from rat pancreas using [125I]bolton Hunter CCK-8 as radioligand at a concentration of 10 um; in short: as §1
# T3 sequence (whole entry): T1 sequence (P30551 whole entry)
# [8] = The compound was tested for percent absolute oral bioavailability (%F) in rats; type: ADME, organism-based; conditions: rat, in vivo; in short: as §2
# [9] = biological target: T4, Gastrin/cholecystokinin type B receptor (Mus musculus) (UniProt P56481); test: Binding affinity towards Cholecystokinin type B receptor (CCK-B) receptor in mouse cerebral cortex using [125I]bolton Hunter CCK-8 as radioligand at a concentration of 10 um; type: tissue-based; in short: as §1
# T4 sequence (whole entry): T2 sequence (P56481 whole entry)
SMILES,IC50 [1] [nM],IC50 [2] [nM],further results
CC(C)Oc1cccc(-n2c(NNC(=O)Nc3cccc(C#N)c3)nc3ccccc3c2=O)c1,5350,1.2,–
CCOC(=O)c1cccc(NC(=O)NNc2nc3ccccc3c(=O)n2-c2cccc(N(C)C)c2)c1,2650,5,–
CN(C)c1cccc(-n2c(NNC(=O)Nc3cccc(C#N)c3)nc3ccccc3c2=O)c1,7100,14,bioavailability [3]: 22%; Cmax [4]: 910 ng/mL; Tmax [5]: 25 min; clearance [6]: 29.5 mL/min/kg
Cc1cccc(NC(=O)NNc2nc3ccccc3c(=O)n2-c2cccc(F)c2)c1,–,915,inhibition [7]: 26%
COc1ccc(-n2c(NNC(=O)Nc3cccc(C)c3)nc3ccccc3c2=O)cc1OC,–,2110,inhibition [7]: 34%
CCOc1cccc(-n2c(NNC(=O)Nc3cccc(C)c3)nc3ccccc3c2=O)c1,2570,45,–
CC(C)Oc1cccc(-n2c(NNC(=O)Nc3cccc(C(F)(F)F)c3)nc3ccccc3c2=O)c1,2240,8,–
CC(C)Oc1cccc(-n2c(CCc3c[nH]c4cc(Br)ccc34)nc3ccccc3c2=O)c1,–,9.3,–
N#Cc1cccc(NC(=O)NNc2nc3ccccc3c(=O)n2-c2ccccc2)c1,–,262,inhibition [7]: 37%
Cc1cccc(NC(=O)NNc2nc3ccccc3c(=O)n2-c2cccnc2)c1,12500,4280,–
COc1ccccc1NC(=O)NNc1nc2ccccc2c(=O)n1-c1cccc(OC(C)C)c1,4200,10,–
CC(C)Oc1cccc(-n2c(NNC(=O)c3ccc(Br)cc3)nc3ccccc3c2=O)c1,5560,88,–
CCOC(=O)c1ccc(NC(=O)NNc2nc3ccccc3c(=O)n2-c2cccc(OC(C)C)c2)cc1,3160,57,–
CCOC(=O)c1cccc(NC(=O)NNc2nc3ccccc3c(=O)n2-c2cccc(OC(C)C)c2)c1,3470,1.5,–
CCOC(=O)c1cccc(NC(=O)NNc2nc3ccccc3c(=O)n2-c2cccc(OCC)c2)c1,1210,5,–
CCOC(=O)c1ccccc1NC(=O)NNc1nc2ccccc2c(=O)n1-c1cccc(OC(C)C)c1,–,7670,inhibition [7]: 22%
CC(C)Oc1cccc(-n2c(NNC(=O)Nc3ccccc3)nc3ccccc3c2=O)c1,4580,15,–
COc1cccc(N(CC(=O)N(C)c2ccccc2)C(=O)CNC(=O)Nc2cccc(C)c2)c1,140,8,–
CC(C)Oc1cccc(-n2c(NNC(=O)Nc3ccc(Br)cc3)nc3ccccc3c2=O)c1,3430,14,–
Cc1cccc(NC(=O)NNc2nc3ccccc3c(=O)n2-c2cccc(N(C)C)c2)c1,4900,63,–
COc1ccc(NC(=O)NNc2nc3ccccc3c(=O)n2-c2cccc(OC(C)C)c2)cc1,15500,25,–
CC(C)Oc1cccc(-n2c(NNC(=O)Nc3cccc([N+](=O)[O-])c3)nc3ccccc3c2=O)c1,2560,1,–
Cc1cccc(NC(=O)NNc2nc3ccccc3c(=O)n2-c2cccc(N)c2)c1,107,219,–
CCOC(=O)c1cccc(NC(=O)NNc2nc3ccccc3c(=O)n2-c2cccnc2)c1,11200,319,–
CC(C)Oc1cccc(-n2c(NNC(=O)Nc3cccc(C(=O)OC(C)(C)C)c3)nc3ccccc3c2=O)c1,2960,1.9,Cmax [4]: < 250 ng/mL; bioavailability [8]: < 5%; clearance [6]: 18 mL/min/kg
CCOC(=O)c1cccc(NC(=O)NNc2nc3ccccc3c(=O)n2-c2cccc3ccccc23)c1,–,–,inhibition [9]: 35%; inhibition [7]: 5%
CCOc1cccc(-n2c(NNC(=O)Nc3cccc(C#N)c3)nc3ccccc3c2=O)c1,4450,5.8,–

SMILES,IC50 [1] [nM],IC50 [2] [nM],further results
Cc1cccc(NC(=O)NNc2nc3ccccc3c(=O)n2-c2ccc(Cl)c(Cl)c2)c1,–,97,inhibition [7]: 10%
Cc1cccc(NC(=O)NNc2nc3ccccc3c(=O)n2-c2cccc(OC(C)C)c2)c1,6400,11,–
CCOC(=O)c1cccc(NC(=O)NNc2nc3ccccc3c(=O)n2-c2ccccc2)c1,–,152,inhibition [7]: 37%
Cc1cccc(NC(=O)NNc2nc3ccccc3c(=O)n2-c2ccc(Cl)cc2)c1,–,1170,inhibition [7]: 10%
CCOC(=O)c1cccc(NC(=O)NNc2nc3ccccc3c(=O)n2-c2cccc(OC)c2)c1,2330,15,–
Cc1cccc(NC(=O)NNc2nc3ccccc3c(=O)n2-c2cccc(Cl)c2)c1,–,225,inhibition [7]: 20%
CC(C)Oc1cccc(-n2c(NNC(=O)NC3CCCCC3)nc3ccccc3c2=O)c1,17300,108,–
COc1cccc(NC(=O)NNc2nc3ccccc3c(=O)n2-c2cccc(OC(C)C)c2)c1,7470,22,–
CCOC(=O)c1cccc(NC(=O)NNc2nc3ccccc3c(=O)n2-c2ccc(Cl)c(Cl)c2)c1,–,2.4,inhibition [7]: 16%
CCOC(=O)c1cccc(NC(=O)NNc2nc3ccccc3c(=O)n2-c2ccc(OC)cc2)c1,–,592,inhibition [7]: 20%
CC(C)Oc1cccc(-n2c(NNC(=O)Nc3ccc(C(F)(F)F)cc3)nc3ccccc3c2=O)c1,2780,38,–
Cc1cccc(NC(=O)NNc2nc3ccccc3c(=O)n2-c2ccccc2)c1,–,1080,inhibition [7]: 39%
COc1cccc(N(CC(=O)N(C)c2ccccc2)C(=O)CNC(=O)Nc2cccc(C(=O)O)c2)c1,925,23,–
O=C(NNc1nc2ccccc2c(=O)n1-c1ccccc1)Nc1ccccc1,7330,1240,–
CCOC(=O)c1cccc(NC(=O)NNc2nc3ccccc3c(=O)n2-c2ccc(Cl)cc2)c1,–,14,inhibition [7]: 15%
COc1cccc(-n2c(NNC(=O)Nc3cccc(C)c3)nc3ccccc3c2=O)c1,5100,200,–
Cc1cccc(NC(=O)NNc2nc3ccccc3c(=O)n2-c2cccc(Cl)c2Cl)c1,3010,73,–
CC(C)Oc1cccc(-n2c(NNC(=O)Nc3cccc(Cl)c3)nc3ccccc3c2=O)c1,2420,5.9,–
COC(=O)c1cccc(NC(=O)N[C@@H]2N=C(c3ccccc3)c3ccccc3N(C)C2=O)c1,–,8,–
CC(C)Oc1cccc(-n2c(NNC(=O)Nc3ccc(Cl)cc3)nc3ccccc3c2=O)c1,3590,14,–
CCOC(=O)c1cccc(NC(=O)NNc2nc3ccccc3c(=O)n2-c2ccc(OC)c(OC)c2)c1,–,611,inhibition [7]: 20%
CCOC(=O)c1cccc(NC(=O)NNc2nc3ccccc3c(=O)n2-c2cccc(F)c2)c1,–,26,inhibition [7]: 30%
CC(C)Oc1cccc(-n2c(NNC(=O)Nc3cccc(C(=O)O)c3)nc3ccccc3c2=O)c1,8110,29,–
CCOC(=O)c1cccc(NC(=O)NNc2nc3ccccc3c(=O)n2-c2cccc(Cl)c2)c1,4980,33,–
CCOC(=O)c1cccc(NC(=O)NNc2nc3ccccc3c(=O)n2-c2cccc(Cl)c2Cl)c1,1660,50,–
CN(C)c1cccc(-n2c(CCc3c[nH]c4cc(Br)ccc34)nc3ccccc3c2=O)c1,–,16,–
Cc1cccc(NC(=O)NNc2nc3ccccc3c(=O)n2-c2cccc3ccccc23)c1,–,3560,inhibition [7]: 7%
